{"source": "PubChem BioAssay", "key": {"[1]": {"biological_target": "Pantothenate synthetase (Mycobacterium tuberculosis (strain ATCC 25618 / H37Rv)) (UniProt P9WIL5)", "sequence (P9WIL5 whole entry, looked up)": "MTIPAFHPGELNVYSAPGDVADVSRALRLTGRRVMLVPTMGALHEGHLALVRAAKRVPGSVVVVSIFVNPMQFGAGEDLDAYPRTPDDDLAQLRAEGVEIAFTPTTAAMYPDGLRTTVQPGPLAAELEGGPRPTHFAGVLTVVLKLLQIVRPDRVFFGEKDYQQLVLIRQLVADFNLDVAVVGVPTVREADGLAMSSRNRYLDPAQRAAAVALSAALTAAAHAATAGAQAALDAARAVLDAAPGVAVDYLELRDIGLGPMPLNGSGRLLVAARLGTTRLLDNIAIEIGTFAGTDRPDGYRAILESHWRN", "experiment": "Coupled enzyme confirmation of inhibitors against recombinant Mtb PanC (AID 375; call rule not given here;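 for all read-outs here: 0% = full reaction with vehicle and 100% = no enzyme background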)", "settings": "coupled enzyme assay; at 10 µM, stronger effect = higher value"}, "[2]": {"experiment": "reduced viability of SK-BR-3 breast cancer cells – cell-based, 24 h, human, pilot screen (AID 572;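 active = viability at or below 10% of carrier control in both of two separate runs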;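 for all read-outs here: compound exposure lasted between 18 and 24 h rather than exactly 24 h; 100% = carrier-treated control wells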)", "settings": "SK-BR-3 viability, CellTiter-Glo luminescence, at 10 µM, stronger effect = lower value"}, "[3]": {"experiment": "HUVEC growth inhibition – cell-based, human, primary screen (AID 575;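 active = viability at or below 30% in both replicate assays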;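 for all read-outs here: 100% = median of untreated cell wells with 0.1% DMSO on each plate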)", "settings": "HUVEC proliferation, CellTiter-Glo luminescence, 72 h; at 10 µM; stronger effect = lower value", "procedure,_shortened": "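Test system: primary human umbilical vein endothelial cells. Quantity: 1250 cells/well. Compound: single 10 µM dose, 0.1% DMSO, from 5x medium stock. Timing: 72 h treatment at 37 °C. Detection: ATP-based CellTiter-Glo luminescent read. Benchmarks: vehicle and MePR control wells. Format: 384-well plates coated with collagen.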"}, "[4]": {"experiment": "H69AR cell proliferation blockers – human, duplicate replicates, primary screen (AID 580);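 for all read-outs here: 100% = mean luminescence of untreated wells and 0% = no signal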", "settings": "H69AR lung tumor cells viability, ATP luminescence, 72 h; at 10 µM; stronger effect = lower value"}, "[5]": {"experiment": "MRP1 drug-resistance reversers in H69AR cells – cell-based, doxorubicin co-treatment, pilot screen (AID 601;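 active = viability loss from added drug above about 55%, and viability with drug at most 40%, in both replicates, limit read from the data, passing the limit was not always enough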)", "settings": "CellTiter-Glo, 72 h, at 10 µM; for differential viability (reversal): stronger effect = higher value"}, "[6]": {"experiment": "yeast transport mutant growth inhibition pilot in 384-well plates, post-Golgi transport modulator project (AID 636; in the data active = inhibition above about 31%)", "settings": "absorbance 615 nm, about 18 h, stronger effect = higher value"}, "[7]": {"experiment": "growth suppression of yeast trafficking mutant, preliminary HTS, modulators of trafficking downstream of Golgi apparatus project, 1536-format plate, OD 615 nm (AID 637; in the data active = inhibition above about 30%)", "settings": "yeast transport mutant growth, absorbance 615 nm, 18 h; stronger effect = higher value"}, "[8]": {"settings": "H69AR cells + 2 uM doxorubicin, measured here: viability with 2 uM doxorubicin, stronger effect = lower value"}, "[9]": {"settings": "H69AR cells, compound alone cytotoxicity"}}, "note": "Activity calls are given as the source filed them.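 Rule for the calls, unless noted: active = viability at or under a set limit in both replicates, limit being median viability minus 3 SD (cut at about 48% in these data, passing the limit was not always enough); inconclusive = at or under the limit in just one replicate; inactive = at or above the limit in both replicates.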", "data": [{"smiles": "CC(CCc1ccccc1)NC(C)C(O)c1ccc(O)cc1", "note": "(centres undefined)", "values": [{"measurement": "inhibition", "setting": "[1]", "result": "4% (inactive)"}, {"measurement": "viability", "setting": "[2]", "result": "87% (inactive)"}, {"measurement": "viability", "setting": "[3]", "result": "87.5% (inactive)"}, {"measurement": "viability", "setting": "[4]", "result": "97.2% (inactive)"}, {"measurement": "differential viability (reversal)", "setting": "[5]; H69AR cells + 2 uM doxorubicin", "result": "1.7% (inactive)"}, {"measurement": "viability", "setting": "[5]; [8]", "result": 95.5, "unit": "%"}, {"measurement": "viability", "setting": "[5]; [9]", "result": 97.2, "unit": "%"}, {"measurement": "inhibition", "setting": "[6]", "result": "-0.26% (inactive)"}, {"measurement": "inhibition", "setting": "[7]", "result": "-3% (inactive)"}]}, {"smiles": "COC1=CC(=O)OC(/C=C/c2ccccc2)C1", "note": "(centres undefined)", "values": [{"measurement": "inhibition", "setting": "[1]", "result": "0% (inactive)"}, {"measurement": "viability", "setting": "[2]", "result": "124% (inactive)"}, {"measurement": "viability", "setting": "[3]", "result": "96.6% (inactive)"}, {"measurement": "viability", "setting": "[4]", "result": "87.6% (inactive)"}, {"measurement": "differential viability (reversal)", "setting": "[5]; H69AR cells + 2 uM doxorubicin", "result": "2.78% (inactive)"}, {"measurement": "viability", "setting": "[5]; [8]", "result": 84.8, "unit": "%"}, {"measurement": "viability", "setting": "[5]; [9]", "result": 87.6, "unit": "%"}, {"measurement": "inhibition", "setting": "[6]", "result": "-1.56% (inactive)"}, {"measurement": "inhibition", "setting": "[7]", "result": "-4.5% (inactive)"}]}, {"smiles": "CC(C)[C@@]1(NC(=O)[C@@H]2C[C@@H]3c4cccc5[nH]cc(c45)C[C@H]3N(C)C2)O[C@@]2(O)[C@@H]3CCCN3C(=O)[C@H](Cc3ccccc3)N2C1=O", "values": [{"measurement": "inhibition", "setting": "[1]", "result": "4% (inactive)"}, {"measurement": "viability", "setting": "[2]", "result": "111% (inactive)"}, {"measurement": "viability", "setting": "[3]", "result": "4.38% (active)"}, {"measurement": "viability", "setting": "[4]", "result": "73.8% (inactive)"}, {"measurement": "differential viability (reversal)", "setting": "[5]; H69AR cells + 2 uM doxorubicin", "result": "-3.47% (inactive)"}, {"measurement": "viability", "setting": "[5]; [8]", "result": 77.3, "unit": "%"}, {"measurement": "viability", "setting": "[5]; [9]", "result": 73.8, "unit": "%"}, {"measurement": "inhibition", "setting": "[6]", "result": "-1.56% (inactive)"}, {"measurement": "inhibition", "setting": "[7]", "result": "-1.67% (inactive)"}]}, {"smiles": "C[C@H]1OC[C@@H](C[N+](C)(C)C)O1", "values": [{"measurement": "inhibition", "setting": "[1]", "result": "0% (inactive)"}, {"measurement": "viability", "setting": "[2]", "result": "103% (inactive)"}, {"measurement": "viability", "setting": "[3]", "result": "99.6% (inactive)"}, {"measurement": "viability", "setting": "[4]", "result": "106% (inactive)"}, {"measurement": "differential viability (reversal)", "setting": "[5]; H69AR cells + 2 uM doxorubicin", "result": "7.41% (inactive)"}, {"measurement": "viability", "setting": "[5]; [8]", "result": 98.6, "unit": "%"}, {"measurement": "viability", "setting": "[5]; [9]", "result": 106, "unit": "%"}, {"measurement": "inhibition", "setting": "[6]", "result": "-1.43% (inactive)"}, {"measurement": "inhibition", "setting": "[7]", "result": "4.67% (inactive)"}]}, {"smiles": "O=C(O)CCCc1ccc(N(CCCl)CCCl)cc1", "values": [{"measurement": "inhibition", "setting": "[1]", "result": "0% (inactive)"}, {"measurement": "viability", "setting": "[2]", "result": "78% (inactive)"}, {"measurement": "viability", "setting": "[3]", "result": "68.1% (inactive)"}, {"measurement": "viability", "setting": "[4]", "result": "81.8% (inactive)"}, {"measurement": "differential viability (reversal)", "setting": "[5]; H69AR cells + 2 uM doxorubicin", "result": "-17.3% (inactive)"}, {"measurement": "viability", "setting": "[5]; [8]", "result": 99.1, "unit": "%"}, {"measurement": "viability", "setting": "[5]; [9]", "result": 81.8, "unit": "%"}, {"measurement": "inhibition", "setting": "[6]", "result": "-1.17% (inactive)"}, {"measurement": "inhibition", "setting": "[7]", "result": "0.67% (inactive)"}]}, {"smiles": "[N-]=[N+]=CC(=O)OC[C@H](N)C(=O)O", "values": [{"measurement": "inhibition", "setting": "[1]", "result": "0% (inactive)"}, {"measurement": "viability", "setting": "[2]", "result": "99% (inactive)"}, {"measurement": "viability", "setting": "[3]", "result": "96.5% (inactive)"}, {"measurement": "viability", "setting": "[4]", "result": "88.5% (inactive)"}, {"measurement": "differential viability (reversal)", "setting": "[5]; H69AR cells + 2 uM doxorubicin", "result": "-17.2% (inactive)"}, {"measurement": "viability", "setting": "[5]; [8]", "result": 106, "unit": "%"}, {"measurement": "viability", "setting": "[5]; [9]", "result": 88.5, "unit": "%"}, {"measurement": "inhibition", "setting": "[6]", "result": "1.56% (inactive)"}, {"measurement": "inhibition", "setting": "[7]", "result": "1.83% (inactive)"}]}]}
